Assay results published in ChEMBL document CHEMBL4823331, “Identification of gp120 Residue His105 as a Novel Target for HIV-1 Neutralization by Small-Molecule CD4-Mimics” (ACS Med Chem Lett, 2021).

Assays:
[1] = (§1) Inhibition of gp120 (Gln 105 residue) in HIV-1 JR-FL infected in dog Cf2Th-CD4/CCR5 cells assessed as inhibition of viral entry incubated for 30 mins prior to infection and further incubated for 48 to 72 hrs in presence of firefly D-luciferin free acid and ATP by single-round infection luciferase assay; assay type: cell-based; conditions: Human immunodeficiency virus 1, JR-FL
How it was run: (§2)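 Cf2Th canine cells expressing CD4 and CCR5 were infected with the named HIV-1 strain in the presence of compound. IC50 was taken as the concentration giving 50% inhibition of viral infection, reported as mean ± SD. Groups were compared by one-tailed unpaired t test (N = 3).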

[2] = as §1, with “(His” for “(Gln”, “BG505” for “JR-FL”; assay type: cell-based; conditions: Human immunodeficiency virus 1, BG505, Cf2Th-CD4/CCR5; how it was run: as §2

| IC50 [1] | IC50 [2] | SMILES |
| --- | --- | --- |
| 9.22 µM | 106 µM | C=CCC[C@@H]1c2cc(CNC)ccc2[C@H](NC(=O)C(=O)Nc2ccc(Cl)c(F)c2)[C@H]1CNC(=N)N |
| 22 µM |  | CNCc1ccc2c(c1)[C@@H](CC[C@@H](O)CO)[C@H](CNC(=N)N)[C@H]2NC(=O)C(=O)Nc1ccc(Cl)c(F)c1 |
| 8.29 µM | 130 µM | CNCc1ccc2c(c1)[C@@H](CCC(O)CO)[C@H](CNC(=N)N)[C@H]2NC(=O)C(=O)Nc1ccc(Cl)c(F)c1 (mixture of isomers) |
| 9 µM | 226 µM | CNCc1ccc2c(c1)C[C@H](CNC(=N)N)[C@H]2NC(=O)C(=O)Nc1ccc(Cl)c(F)c1 |
| 19.5 µM | > 300 µM | CNCc1ccc2c(c1)[C@H](NC(=O)C(=O)Nc1ccc(Cl)c(F)c1)[C@@H](CNC(=N)N)[C@@H]2CCC(O)CO (stereo not given in full) |
| 17.7 µM |  | CNCc1ccc2c(c1)[C@@H](CC[C@H](O)CO)[C@H](CNC(=N)N)[C@H]2NC(=O)C(=O)Nc1ccc(Cl)c(F)c1 |
| 16.2 µM | > 100 µM | C=CCC[C@@H]1c2ccc(CNC)cc2[C@H](NC(=O)C(=O)Nc2ccc(Cl)c(F)c2)[C@H]1CNC(=N)N |
| 9.45 µM | 164 µM | CNCc1ccc2c(c1)[C@H](NC(=O)C(=O)Nc1ccc(Cl)c(F)c1)[C@@H](CNC(=N)N)[C@@H]2CCCO |
| 4.97 µM | 166 µM | CNCc1ccc2c(c1)[C@@H](CCC(=O)CO)[C@H](CNC(=N)N)[C@H]2NC(=O)C(=O)Nc1ccc(Cl)c(F)c1 |
| 8.25 µM | 136 µM | CNCc1ccc2c(c1)[C@@H](CCCO)[C@H](CNC(=N)N)[C@H]2NC(=O)C(=O)Nc1ccc(Cl)c(F)c1 |
| 27.8 µM |  | CNCc1ccc2c(c1)[C@H](NC(=O)C(=O)Nc1ccc(Cl)c(F)c1)[C@@H](CNC(=N)N)[C@@H]2CC[C@H](O)CO |
| 32.5 µM |  | CCCC[C@@H]1c2cc(CNC)ccc2[C@H](NC(=O)C(=O)Nc2ccc(Cl)c(F)c2)[C@H]1CNC(=N)N |
